Measurements pooled from the literature.
Compare with care: the assays were run in different laboratories.
Target: Ephrin type-A receptor 8 (EPHA8, Homo sapiens, UniProt P29322)
Sequence (P29322 28-1005, as in one of the studies): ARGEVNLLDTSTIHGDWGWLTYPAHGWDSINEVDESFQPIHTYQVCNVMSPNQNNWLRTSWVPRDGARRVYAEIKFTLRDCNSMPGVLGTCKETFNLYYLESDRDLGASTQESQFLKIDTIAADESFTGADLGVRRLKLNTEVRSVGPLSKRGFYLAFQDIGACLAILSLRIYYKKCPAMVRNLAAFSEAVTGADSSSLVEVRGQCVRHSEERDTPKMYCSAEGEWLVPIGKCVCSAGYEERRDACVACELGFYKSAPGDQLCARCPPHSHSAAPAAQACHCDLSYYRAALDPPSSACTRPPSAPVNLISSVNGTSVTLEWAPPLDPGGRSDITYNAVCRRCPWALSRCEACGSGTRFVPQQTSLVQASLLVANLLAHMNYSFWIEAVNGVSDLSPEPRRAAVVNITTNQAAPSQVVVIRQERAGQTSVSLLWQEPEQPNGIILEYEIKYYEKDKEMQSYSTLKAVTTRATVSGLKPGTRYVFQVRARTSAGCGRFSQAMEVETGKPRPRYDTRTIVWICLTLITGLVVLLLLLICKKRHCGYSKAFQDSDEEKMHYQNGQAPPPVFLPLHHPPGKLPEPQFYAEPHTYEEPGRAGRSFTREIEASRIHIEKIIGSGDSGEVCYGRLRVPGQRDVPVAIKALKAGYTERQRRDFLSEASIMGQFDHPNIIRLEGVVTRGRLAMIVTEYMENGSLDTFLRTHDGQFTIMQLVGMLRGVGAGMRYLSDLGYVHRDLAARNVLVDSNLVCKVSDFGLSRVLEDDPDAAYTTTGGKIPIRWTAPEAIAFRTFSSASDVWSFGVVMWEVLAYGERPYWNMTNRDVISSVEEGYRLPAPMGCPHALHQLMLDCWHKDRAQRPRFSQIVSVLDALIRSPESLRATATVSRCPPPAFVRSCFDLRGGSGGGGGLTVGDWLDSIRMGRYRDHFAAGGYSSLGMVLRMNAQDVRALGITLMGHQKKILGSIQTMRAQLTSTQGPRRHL

SMILES | observed | action | method | concentration | quantity | result
Nc1ncc(-c2nc(N3CCOCC3)nc(N3CCOCC3)n2)c(C(F)F)n1 | cell-free assay |  | competition with immobilised ligand | 10 µM | remaining binding | 100%
COc1ncccc1-c1cnn2ccc(N3CCN(C(=O)OC(C)C)CC3)nc12 | binding |  | competition with immobilised ligand | 1 µM | remaining binding | 100%
Cn1cc(-c2cccc(N3CCc4c(sc5c4CC(C)(C)C5)C3=O)c2CO)cc(Nc2ccncn2)c1=O | enzyme activity | inhibitor |  | 1 µM | inhibition | 1%
O=c1[nH]c2ccccc2n1C1CCN(Cc2ccc(-c3[nH]c4cc5ncnc5cc4nc3-c3ccccc3)cc2)CC1 | cell-free assay |  |  | 0.5 µM | remaining signal | 106%
Cn1cc(-c2cc(F)cc(N3CCn4c(cc5c4CCCC5)C3=O)c2CO)cc(Nc2ccc(N3CCN(C4COC4)CC3)cn2)c1=O | enzyme activity | inhibitor |  | 0.1 µM | inhibition | 8%
Cc1nn(C)cc1-c1nc2c(N3CCN(Cc4ccc(Cl)cc4)CC3)c(Cl)cnc2[nH]1 | binding |  | competition with immobilised ligand | 1 µM | remaining binding | 100%
Cn1cncc1[C@](O)(COc1ccc(C#N)cc1-c1ccc(OC(F)(F)F)cc1)c1ccc(C#N)cc1 | cell-free assay |  | competition with immobilised ligand | 1 µM | remaining binding | 72%
COc1cc(Nc2ncc(F)c(Nc3ccc4c(n3)NC(=O)C(C)(C)O4)n2)cc(OC)c1OC | binding |  | competition with immobilised ligand | 10 µM | inhibition | 58%
CC(C)(C)c1cc(C=C(C#N)C#N)cc(Br)c1O | enzyme activity | inhibitor |  | 0.5 µM | remaining activity | 100%
COc1cc(Cl)c(C(=O)N[C@@H](CN[C@H]2CC[C@@H](N)CC2)Cc2ccc(C#N)cc2)cc1-c1ccc(CN[C@H](C)c2ccc(C)cc2)o1 | enzyme activity | inhibitor |  | 1 µM | remaining activity | 107%
N#CC1(c2ccccn2)CCN(Cc2cc(C(=O)O)c(=O)n3ccccc23)CC1 | cell-free assay |  | competition with immobilised ligand | 1 µM | remaining binding | 100%
